# Compounds with a hit are over-represented: about 5.5% of the library has one in this group of screens.
# STAT3 blocker: inhibitors of IL-6 induced STAT3 signaling; U3A cells, IL-6 STAT3-luciferase reporter, luminescence; host cell line lacks STAT1; inhibition, % at 5.5 µM; hit rate 0.89% among 190,000; AID 862;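 active = inhibition above the mean inhibition across all screened compounds plus 3 SD, cut at about 44% in these data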
# STAT1 blocker: STAT1 signaling inhibition; inhibition, % at 5.5 µM; AID 920; NIH 3T3 STAT1-luciferase reporter, IFN-gamma, luminescence; hit rate 0.35% among 200,000;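 active = inhibition above a set limit, the mean inhibition across all tested compounds plus 3 SD, cut at about 34% in these data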
# KCC2 mod: modulates chloride dependent transport by human KCC2; hit rate 2.2% among 190,000; B-score of Tl+ flux slope (higher = more flux/activation; lower = inhibition) at 10 µM; Q9H2X9; KCC2 cells, thallium flux FluoZin-2 fluorescence;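 active = thallium flux slope and its plate-corrected score both differing from the plate sample mean at a set confidence after two filtering rounds, in either direction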;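 note: slope of fluorescence scaled to starting intensity during 10 to 20 s after thallium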
# STAT1 act-1: increases IFN-gamma driven STAT1 reporter signal; AID 932; NIH 3T3 STAT1-luciferase reporter, luminescence; 100% = IFN-gamma alone, no compound; hit rate 2.6% among 200,000; activation (% of control), % at 5.5 µM;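 active = activation above the screen-wide mean activation plus 3 SD, cut at about 130% in these data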
# HSV replic up: increases HSV replication in cells; HSV replication augmentation in cells, fold increase; maximum fold increase; hit rate 0.005% among 220,000; in the data active = maximum fold increase above about 1.5; inconclusive = no clear call, values can overlap the other calls; tested in PC3 cells
# STAT3 act-1: STAT3 signaling activation; AID 871; U3A cells, IL-6 STAT3-luciferase reporter, luminescence; 100% = signal with IL-6 EC80 alone; activation (% of control), % at 5.6 µM; hit rate 0.91% among 190,000;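 active = activation above the screen-wide mean of compound activation plus 3 SD, cut at about 130% in these data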
#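 System – human U3A cells carrying STAT3-luciferase construct · Probe or stimulus – Interleukin-6, 33 ng/mL · Schedule – compound 1 h, then IL-6 6 h at 37 °C · Signal – luminescence from STAT3-driven luciferase reporter · Evaluation – percent of IL-6-only median luminescence · Benchmarks – IL-6-only high control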
# STAT3 act-2: STAT3 activation, confirmation assay. shares compounds with STAT3 act-1. hit rate 64% among 1,200. AID 1267. U3A STAT3-luciferase reporter, IL-6 potentiation, luminescence; U3A cells lack STAT1; 100 means same as IL-6 alone. potentiation (% of control), % at 5.7 µM;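 active = percent activation of the STAT3 luciferase reporter above a set limit taken from the earlier primary screen, cut at about 130% in these data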
# NFkB act 2: counter-screen for STAT3 activators: NF-kappaB activation | shares compounds with STAT3 act-1 | human cells, NF-kappaB reporter activation | activation (% of control), % at 5.7 µM | hit rate 11% among 1,200 | AID 1309; in the data active = activation above about 120%;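 note: reporter induced by TNF-alpha stimulation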
# STAT1 act-2: counter-screen for STAT3 activators: STAT1 activation; shares compounds with STAT3 act-1; NIH 3T3 STAT1-luciferase reporter, IFN-gamma, luminescence; activation (% of control), % at 5.7 µM; hit rate 13% among 1,200; AID 1318;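 active = activation above the solvent-only control well mean plus 3 SD, set per screening run, cut at about 120% in these data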
# A number is an active result; n = inactive; u = inconclusive; x = no result shown.
SMILES,STAT3 blocker,STAT1 blocker,KCC2 mod,STAT1 act-1,HSV replic up,STAT3 act-1,STAT3 act-2,NFkB act 2,STAT1 act-2
O=C(CSc1ncc(-c2ccccc2)n1C1CCCC1)N1CCc2ccccc21,n,n,x,n,n,141,n,n,n
CC(C)C1Nc2ccc(S(N)(=O)=O)cc2C2C=CCC21 (stereo unspecified),n,n,n,n,n,n,x,x,x
O=C(C1=C[C@H](C2CC2)C[C@H](OCc2ccc(CO)cc2)O1)N1CCOCC1,x,n,n,n,n,x,x,x,x
Cc1ccc(C(=O)NC(=S)N2CCN(C)CC2)cc1,n,n,n,n,x,n,x,x,x
CCOc1ccc2nc(NC(=O)NC3CCCCC3)sc2c1,n,n,n,n,n,n,x,x,x
COC(=O)c1nnn(CC(=O)Nc2cccc(OC)c2)c1C(=O)OC,n,n,x,n,n,n,x,x,x
CC(Oc1ccc(F)cc1)C(=O)Nc1ccc2ccccc2c1 (stereo unspecified),n,n,x,n,n,139,136,n,n
Cc1ccccc1OCC(=O)Nc1cccc2nsnc12,n,n,n,n,n,150,n,n,n
CC1CCN(C(=O)C2CCN(S(=O)(=O)c3cccc4nsnc34)CC2)CC1,n,n,n,n,n,n,x,x,x
COc1ccc2[nH]c(=O)c3c(c2c1)OC(C)(C)C=C3,n,n,n,n,n,137,n,n,n
CN1CCN(CCCNC(=O)c2cc3c(-c4ccc(Cl)cc4)nn(C)c3s2)CC1,n,n,x,n,n,173,149,n,n
Cc1ccc(C)n1NC(=O)c1ccccc1[N+](=O)[O-],n,n,n,n,n,n,x,x,x
CC(=O)c1cccc(NC(=S)NC(=O)CC(C)(C)C)c1,n,n,x,n,n,n,x,x,x
C/C=C/C=N/Nc1nc(C)cc(=O)[nH]1,n,n,n,n,n,n,x,x,x
CCN(CC)C(=O)C(C(=O)c1cccc([N+](=O)[O-])c1)n1cc(Cl)ccc1=O (stereo unspecified),n,n,n,n,n,n,x,x,x
O=C(N/N=C/c1ccc2c(c1)OCO2)c1cc2ccccc2o1,x,x,n,x,n,x,x,x,x
CC(=O)/C(N=Nc1ccc(C(=O)O)cc1[N+](=O)[O-])=C(\C)O,x,x,n,x,n,x,x,x,x
COC(=O)C1=C(C(=O)OC)[C@@H]2N(Cc3ccccc3)c3ccccc3[C@@]23C[C@@H](C(=O)OC)N(C(=O)NC(C)(C)C)C3=N1,x,x,x,x,n,x,x,x,x
Cc1ccc(-n2nc(C)c3c2OC(N)=C(C#N)C3c2ccoc2)cc1 (stereo unspecified),n,n,x,n,n,177,153,n,n
CCOc1ccc(NC(=S)Nc2ccc(Br)cc2Cl)cc1,n,n,n,n,n,n,x,x,x
COc1ccc(C2c3[nH]c4ccccc4c3CCN2C(=O)c2cn3ccccc3n2)c(F)c1 (stereo unspecified),n,n,n,n,n,161,159,n,n
O=C(NC1CCCCC1)C(c1ccncc1)N(Cc1ccccc1)C(=O)c1ccc(-c2ccccc2)[nH]1 (stereo unspecified),n,n,n,n,x,n,x,x,x
CCn1c2ccccc2c2nnc(SCC(=O)NC(CC(C)C)C(=O)OC)nc21 (stereo unspecified),n,n,n,n,n,n,x,x,x
Fc1cccc2sc(Nc3nc4ccccc4s3)nc12,n,n,12,n,n,177,210,129,156
Cn1c(=O)c2c(nc(N3CCCC3)n2CC(O)CO)n(C)c1=O (stereo unspecified),n,n,n,n,n,141,n,n,n
SMILES,STAT3 blocker,STAT1 blocker,KCC2 mod,STAT1 act-1,HSV replic up,STAT3 act-1,STAT3 act-2,NFkB act 2,STAT1 act-2
C[n+]1c2n(c3ccccc31)N=C(c1ccc(Br)cc1)CS2,n,n,x,n,n,136,n,n,n
CCS(=O)(=O)Nc1c(C(=O)O)[nH]c2ccccc12,n,n,n,n,n,164,169,n,n
CCS(=O)(=O)Nc1c(C(=O)OC)[nH]c2ccccc12,n,n,n,n,n,139,n,n,n
O=C(CN1CCN(Cc2ccccc2)CC1)c1c[nH]c2ccccc12,n,n,x,n,n,138,n,n,n
Cc1ccc(Nc2nnc(SCC(=O)Nc3cccc(S(=O)(=O)NC4=NCCCCC4)c3)s2)cc1,n,n,n,n,n,n,x,x,x
CCOc1ccccc1NC(=O)Cn1nnc(C(=O)NCc2ccco2)c1N,n,n,n,n,x,138,n,142,n
CC(=O)/C(N=Nc1cc(C)ccc1O)=C(\C)O,n,n,n,n,x,149,150,n,n
CSc1nc2ccc(NC(=O)C3=NN(c4ccccc4)C(=O)CC3)cc2s1,n,n,n,n,n,138,161,n,n
O=c1[nH]c2cc(Cl)ccc2n1-c1ccccc1,n,n,n,n,n,n,x,x,x
O=C(Nc1nnc(CC(=O)N2CCOCC2)s1)c1cccs1,n,n,n,n,n,147,n,n,n
Cc1ccc(Cn2ccc(NC(=O)c3nn(C)cc3[N+](=O)[O-])n2)cc1,n,n,n,n,n,n,x,x,x
CCOc1ccc(-n2c(N)c(-c3nc4ccccc4[nH]3)sc2=S)cc1,n,n,n,n,n,n,x,x,x
O=C(O)/C=C\C(=O)N1CCc2ccccc21,n,n,n,n,n,n,x,x,x
Oc1ccccc1CNc1ccc2c(c1)OCCO2,n,n,n,n,n,n,x,x,x
CCOn1c(=O)c(-c2cc3ccccc3o2)[n+]([O-])c2ccccc21,n,n,n,n,n,154,179,128,158
CC1=NN(C(=O)c2ccccc2)C(O)(c2ccc(Br)cc2)C1 (stereo unspecified),x,x,n,x,n,x,x,x,x
CN1c2ccsc2/C(=N/Nc2ccc(F)cc2)CS1(=O)=O,n,n,n,n,n,n,x,x,x
COc1cccc(-n2c(SCC(N)=O)nc3c([nH]c4ccccc43)c2=O)c1,n,n,n,n,x,143,158,n,n
COCc1cc(=O)n2c(-c3ccccc3OC)n[nH]c2n1,n,n,n,n,n,145,159,n,n
Cn1c(=O)oc2cc(S(=O)(=O)NCCC(=O)N3CCc4ccccc43)ccc21,n,n,n,n,x,140,n,n,n
COC(=O)c1[nH]c2ccccc2c1NC(=O)c1ccccc1F,x,x,n,x,n,x,x,x,x
Cn1c(=O)n(C)c2cc(NS(=O)(=O)c3ccc(C(C)(C)C)cc3)ccc21,n,n,n,n,n,n,x,x,x
CC1(C)CC(=O)c2cnc(N3CCc4ccccc43)nc2C1,x,x,n,x,n,x,x,x,x

# High-throughput results from PubChem.
